A short description of data set [1]: In vivo pharmacokinetic study, single oral dose, EPL in rabbit plasma by HPLC. Further details: species or system rabbits (Oryctolagus cuniculus). In short, it runs like this: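 Non-pregnant adult rabbits (2.5±0.1 kg) in three groups of six got a single oral dose of free compound, complex or nanoparticles. Jugular blood went into EDTA at set times, was spun 12,000 rpm 30 min, and plasma stored −70 °C. Perchloric acid precipitation preceded C18 HPLC (acetonitrile:KH2PO4 60:40, pH 4.0; 388 nm; plasma calibration 0.02–10 μg/mL). Non-compartmental log-linear trapezoidal analysis gave parameters; mean±SD.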

The subject of a further data set is α-glucosidase enzyme. Briefly: Alpha-glucosidase enzyme inhibition activity. The data set is classed as biochemical. As to conditions: concentration not given. In short, it runs like this: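 Enzyme was 0.02 U/μL α-glucosidase in 0.2 M sodium phosphate buffer, pH 6.8. Enzyme and buffer were preincubated 20 min with test compound in DMSO at 1000, 500, 250, 125 or 62.5 μg/mL. 0.02 M PNPG substrate was added for a further 30 min. The reaction was stopped with 0.2 M Na2CO3. Released p-nitrophenol was read at 405 nm and % inhibition calculated by formula.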

The nature of data set [2]: In vitro dissolution / drug release study. As to conditions: 0.1 M phosphate buffer pH 6.8, 37±0.5 °C, dialysis bag, up to 12 h. The data set is classed as physicochemical. The essentials:
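Free test compound, its cyclodextrin complex and the complex-loaded chitosan nanoparticles were placed in dialysis bags presoaked overnight. Medium was 100 mL of 0.1 M phosphate buffer, pH 6.8, at 37±0.5 °C. Samples were 0.45 µm filtered and assayed by UV at 388 nm.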

Compound `CC(/C=C1\SC(=S)N(CC(=O)O)C1=O)=C\c1ccccc1` [EPL, Epalrestat] came in with a Cmax in data set [1] (plasma, po) of 4750 ± 3640 ng/mL. The AUC in data set [1] (plasma, po, AUC0-α, single oral dose, mean±SD) was found to be 192 ± 165 µg·h/mL. Further, in data set [1] (single oral dose, mean±SD), the AUC0-α is 191.5 ± 164.63 µg·h/mL, the MRT is given as 47.22±3.88 H and the “T1/2 (elimination half-life)” value was determined as 4 H. Further, in the data set on α-glucosidase enzyme, the “potency against α-glucosidase enzyme inhibition” value is “greater than 70%”. For the same compound, in data set [2], the “cumulative drug release (%)” value is 20–25%.

By Cmax is commonly meant the highest concentration seen after dosing. Usually AUC stands for the area under the concentration-time curve, a measure of exposure. Low values mean less exposure, high ones more exposure.

(Values after publication PMC8721161 (International Journal of Nanomedicine, 2021).)
